Laboratory results from ChEMBL document CHEMBL1157428, “Ring-closing metathesis for the synthesis of a highly G-quadruplex selective macrocyclic hexaoxazole having enhanced cytotoxic potency” (Bioorg Med Chem Lett, 2008).
The source made the active and inactive calls. The calls are words filed in the database; no cut-off is given here.

Key:
[1] = test system: Salmonidae; assay: Binding affinity to salmon testes duplex DNA assessed as transition temperature
Procedure, shortened: (§1)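 Thermal melting. Salmon testes duplex DNA at 15 μM base pairs, with macrocyclic ligand at 15 μM. Telomeric d[T2G3(T2AG3)3A] at 4 μM strand, with macrocyclic ligand at 20 μM. Buffer was 10 mM EPPS pH 7.5, with KCl added to 50 mM total K+. Transition temperature was taken for DNA with and without ligand.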

[2] = organism: Homo sapiens; assay: Effect on thermal stability of G-quadruplex human telomeric DNA sequence d[T2G3(T2AG3)3A] assessed as transition temperature; procedure, shortened: as §1
[3] = organism: Homo sapiens; assay: Binding affinity to […] human telomeric DNA sequence d[T2G3(T2AG3)3A] assessed as transition temperature; procedure, shortened: as §1
[4] = test system: Salmonidae; assay: Effect on thermal stability of salmon testes duplex DNA assessed as transition temperature; procedure, shortened: as §1
[5] = test system: P388; assay: Cytotoxicity against mouse P388 cells by MTT assay; format: functional, cell-based
[6] = Cytotoxicity against human RPMI8402 cells by MTT assay; format: functional, cell-based; settings: RPMI 8402
[7] = Cytotoxicity against human KB3-1 cells by MTT assay; format: functional, cell-based; settings: KB 3-1
[8] = Cytotoxicity against human KBV1 cells by MTT assay; format: functional, cell-based; settings: KB-V1
[9] = Cytotoxicity against human KBH5.0 cells by MTT assay; format: functional, cell-based; settings: KBH5.0 cell

Row | SMILES | Activity [1] | Activity [2] | Activity [3] | Activity [4] | IC50 [5] [µM] | IC50 [6] [µM] | IC50 [7] [µM] | IC50 [8] [µM] | IC50 [9] [µM]
1 | CC(C)[C@@H]1NC(=O)c2coc(n2)-c2coc(n2)-c2coc(n2)C/C=C/c2coc(n2)-c2coc(n2)-c2coc1n2 | inactive | Active | Active | inactive | 0.045 | 0.025 | 0.038 | 3.3 | 0.043
2 | CC(C)[C@@H]1NC(=O)c2coc(n2)-c2coc(n2)-c2coc(n2)[C@H](C(C)C)NC(=O)c2coc(n2)-c2coc(n2)-c2coc1n2 [HEXAOXAZOLE DIVALINE] | inactive | Active | Active | inactive | 0.5 | 0.41 | 0.3 | 8 | 0.5
